Measurements taken from ChEMBL document CHEMBL1149495, “Newly discovered orally active pure antiestrogens” (Bioorg Med Chem Lett, 2006).

Assays:
[1] = tested on: Mus musculus; test: Agonist effect on estrogen activity assessed as stimulation of uterine weight gain in ovariectomized mouse at 17 mg/kg, sc relative to control; format: functional; conditions: route subcutaneous
Summary of the method: (§1)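 Ovariectomized mice dosed sc once daily for three consecutive days with test compound in 10% EtOH-peanut oil. Uteri weighed about 24 h after last dose. Uterine weight gain per body weight expressed as % = 100·(T−C)/(E−C), E being the 17b-estradiol benzoate response and C vehicle. Mean ± SEM. Difference from vehicle tested by Student's t test (P < 0.05).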

[2] = (§2) AUC in Sprague-Dawley rat at 10 mg/kg, iv; format: ADME, organism-based, Plasma; parameters: dose 10 mg/kg, route intravenous; conditions: Sprague-Dawley, plasma
Summary of the method: (§3)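 Sprague–Dawley rats dosed as a solution in water/PEG200/EtOH (3:6:1), intravenously at 10 mg/kg or orally at 20 mg/kg. Plasma AUC of intact compound; total clearance also derived from iv data and bioavailability from po/iv AUC.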

[3] = Total clearance in Sprague-Dawley rat at 10 mg/kg, iv; format: ADME, organism-based; parameters: dose 10 mg/kg, route intravenous; conditions: in vivo
Summary of the method: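 Sprague–Dawley rats were given a single iv dose as a solution in water/PEG200/EtOH (3:6:1). Total clearance was derived alongside plasma AUC.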

[4] = (§4) AUC in Sprague-Dawley rat at 20 mg/kg, po; format: ADME, organism-based, Plasma; parameters: dose 20 mg/kg, route oral; conditions: Sprague-Dawley, plasma; summary of the method: as §3
[5] = Bioavailability in Sprague-Dawley rat; format: ADME, organism-based; conditions: in vivo
Summary of the method: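 Sprague–Dawley rats were given the compound as a solution in water/PEG200/EtOH (3:6:1), 10 mg/kg iv and 20 mg/kg po. Plasma AUC was determined for each route.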

[6] = AUC in CD1 mouse at 30 mg/kg, po; format: ADME, organism-based; parameters: dose 30 mg/kg, route oral; conditions: plasma
Summary of the method: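 CD-1 mice dosed orally at 30 mg/kg as a suspension in 5% gum arabic. Plasma AUC measured for intact compound and separately for its 17-position metabolite (17-keto/17-hydroxy interconversion product).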

[7] = AUC in CD1 mouse at 10 mg/kg, iv; format: ADME, organism-based; parameters: dose 10 mg/kg, route intravenous; conditions: plasma
Summary of the method: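 CD-1 mice dosed intravenously at 10 mg/kg as a solution in water/PEG200/EtOH (3:6:1). Plasma AUC of intact compound.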

[8] = Bioavailability in CD1 mouse; format: ADME, organism-based; conditions: in vivo
Summary of the method: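 CD-1 mice were dosed orally at 30 mg/kg as a suspension in 5% gum arabic, and intravenously at 10 mg/kg as a solution in water/PEG200/EtOH (3:6:1). Plasma AUC of the intact compound was measured for each route. The 17-keto or 17-hydroxy metabolite was also monitored.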

[9] = AUC in cynomolgus monkey at 3 mg/kg, po; format: ADME, organism-based, Macaca fascicularis; parameters: dose 3 mg/kg, route oral; conditions: plasma
Summary of the method: (§5)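 Cynomolgus monkeys given 3 mg/kg intravenously or orally as a solution in water/PEG200/EtOH (4:8:3). Plasma AUC of intact compound; after oral dosing the 17-position metabolite was also quantified, and bioavailability was calculated from po versus iv AUC.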

[10] = molecular target: T1, Estrogen receptor (Homo sapiens) (UniProt P03372); test: Displacement of [3H]estradiol from recombinant ERalpha relative to estradiol
T1 sequence (whole entry): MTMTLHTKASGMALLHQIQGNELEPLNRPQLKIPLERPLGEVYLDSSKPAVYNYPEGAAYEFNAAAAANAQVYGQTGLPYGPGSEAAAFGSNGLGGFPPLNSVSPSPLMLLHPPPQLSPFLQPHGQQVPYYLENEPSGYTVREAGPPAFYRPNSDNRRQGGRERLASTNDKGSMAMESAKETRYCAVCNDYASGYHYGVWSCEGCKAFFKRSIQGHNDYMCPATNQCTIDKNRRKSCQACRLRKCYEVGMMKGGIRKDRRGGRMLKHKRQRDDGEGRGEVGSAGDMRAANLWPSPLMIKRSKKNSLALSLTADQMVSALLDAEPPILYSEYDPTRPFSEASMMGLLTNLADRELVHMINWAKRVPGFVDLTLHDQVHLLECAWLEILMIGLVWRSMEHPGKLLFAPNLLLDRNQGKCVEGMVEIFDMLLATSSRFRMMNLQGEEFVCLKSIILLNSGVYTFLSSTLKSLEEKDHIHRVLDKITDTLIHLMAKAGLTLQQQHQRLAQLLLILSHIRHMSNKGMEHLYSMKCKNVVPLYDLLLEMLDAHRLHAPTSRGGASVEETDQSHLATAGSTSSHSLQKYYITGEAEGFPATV
Summary of the method: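 Competitive radiometric binding assay using human recombinant ERα, with [3H]estradiol displaced by the test compound. Result is expressed as relative binding affinity (%), with estradiol set to 100.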

[11] = tested on: Mus musculus; test: Antagonist effect on estrogen activity assessed as inhibition of estrogen-stimulated uterine weight gain in ovariectomized mouse at 1 mg/kg, po; format: functional
Summary of the method: (§6)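 Ovariectomized mice given 0.1 lg 17b-estradiol benzoate sc in peanut oil plus oral test compound in 5% gum arabic-water suspension, once daily for three consecutive days. Uteri weighed about 24 h after last dose. % inhibition = 100·(1−(T−C)/(E−C)), using uterine weight gain per body weight. C is vehicle. Mean ± SEM.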

[12] = tested on: Mus musculus; test: Antagonist effect on estrogen activity assessed as inhibition of estrogen-stimulated uterine weight gain in ovariectomized mouse at 3 mg/kg, po; format: functional; summary of the method: as §6
[13] = tested on: Mus musculus; test: Antagonist effect on estrogen activity assessed as inhibition of estrogen-stimulated uterine weight gain in ovariectomized mouse at 10 mg/kg, po; format: functional; summary of the method: as §6
[14] = tested on: Rattus norvegicus; test: as §2; format: ADME, organism-based, Plasma; parameters: dose 10 mg/kg, route intravenous; conditions: in vivo; summary of the method: as §3
[15] = tested on: Rattus norvegicus; test: as §4; format: ADME, organism-based, Plasma; parameters: dose 20 mg/kg, route oral; conditions: in vivo; summary of the method: as §3
[16] = tested on: Mus musculus; test: Agonist effect on estrogen activity assessed as stimulation of uterine weight gain in ovariectomized mouse at 50 mg/kg, sc relative to control; format: functional; conditions: route subcutaneous; summary of the method: as §1
[17] = AUC in cynomolgus monkey at 3 mg/kg, iv; format: ADME, organism-based, Macaca fascicularis; parameters: dose 3 mg/kg, route intravenous; conditions: plasma; summary of the method: as §5
[18] = Bioavailability in cynomolgus monkey; format: ADME, organism-based, Macaca fascicularis; conditions: in vivo
Summary of the method: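 Cynomolgus monkeys received 3 mg/kg by both the oral and intravenous routes, as a solution in water/PEG200/EtOH (4:8:3). Plasma AUC of the intact compound and of the interconverting 17-keto/17-hydroxy metabolite was measured.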

SMILES | Activity [1] | AUC [2] | clearance [3] | AUC [4] | bioavailability [5] | AUC [6] | AUC [7] | bioavailability [8] | AUC [9] | RBA [10] | inhibition in vivo at 1 mg/kg [11] | inhibition in vivo at 3 mg/kg [12] | inhibition in vivo at 10 mg/kg [13] | AUC [14] | AUC [15] | Activity [16] | AUC [17] | bioavailability [18]
C[C@]12CC[C@@H]3c4ccc(O)cc4C[C@@H](CCCCCCCC[C@H](CCCC(F)(F)C(F)(F)C(F)(F)C(F)(F)F)C(=O)O)[C@H]3[C@@H]1CC[C@@H]2O | 3% | 254 µg·h/mL | 0.65 mL/min/kg | 190 µg·h/mL | 37% | 470 µg·h/mL | 447 µg·h/mL | 35% | 0.3 µg·h/mL | 1% | 58% | 88% | 103% | – | – | – | – | –
C[C@]12CC[C@@H]3c4ccc(O)cc4C[C@@H](CCCCCCCCCC(CCCC(F)(F)C(F)(F)C(F)(F)C(F)(F)F)C(=O)O)[C@H]3[C@@H]1CC[C@@H]2O (stereo partly specified) | – | – | – | – | – | – | – | – | – | 0.7% | 27% | 42% | 85% | – | – | – | – | –
C[C@]1(c2ccc(O)cc2)CSc2cc(O)ccc2[C@H]1CCCCCCCCC(CCCC(F)(F)C(F)(F)F)C(=O)O (stereo partly specified) | – | – | – | – | – | – | – | – | – | – | 11% | 41% | 77% | 228 µg·h/mL | 209 µg·h/mL | – | – | –
C[C@]12CC[C@@H]3c4ccc(O)cc4C[C@@H](CCCCCCCCC[S+]([O-])CCCC(F)(F)C(F)(F)F)[C@H]3[C@@H]1CC[C@@H]2O (stereo partly specified) [FULVESTRANT] | – | – | – | – | – | – | – | – | – | – | 11% | 29% | 54% | 5.3 µg·h/mL | 1.7 µg·h/mL | – | – | –
C[C@]12CC[C@@H]3c4ccc(O)cc4C[C@@H](CCCCCCCCC(CCCC(F)(F)C(F)(F)C(F)(F)C(F)(F)F)C(=O)O)[C@H]3[C@@H]1CC[C@@H]2O (stereo partly specified) | 4% | 207 µg·h/mL | 0.817 mL/min/kg | 144 µg·h/mL | 35% | – | – | – | – | 1.4% | 64% | 87% | 96% | – | – | – | – | –
C[C@]12CC[C@@H]3c4ccc(O)cc4C[C@@H](CCCCCCCCCC(CCC(F)(F)C(F)(F)C(F)(F)C(F)(F)F)C(=O)O)[C@H]3[C@@H]1CC[C@@H]2O (stereo partly specified) | – | – | – | – | – | – | – | – | – | 0.7% | 27% | 49% | 92% | – | – | – | – | –
C[C@]12CC[C@@H]3c4ccc(O)cc4C[C@@H](CCCCCCCC[C@@H](CCCC(F)(F)C(F)(F)C(F)(F)C(F)(F)F)C(=O)O)[C@H]3[C@@H]1CCC2=O | – | 50 µg·h/mL | – | 32 µg·h/mL | 32% | 468 µg·h/mL | 389 µg·h/mL | 40% | 2.42 µg·h/mL | 1% | 54% | 85% | 96% | – | – | 1% | 77 µg·h/mL | 3.1%
C[C@]12CC[C@@H]3c4ccc(O)cc4C[C@@H](CCCCCCCCCC(CCCC(F)(F)C(F)(F)F)C(=O)O)[C@H]3[C@@H]1CC[C@@H]2O (stereo partly specified) | – | – | – | – | – | – | – | – | – | 1.4% | 22% | 30% | 80% | – | – | – | – | –
C[C@]12CC[C@@H]3c4ccc(O)cc4C[C@@H](CCCCCCCC[C@@H](CCCC(F)(F)C(F)(F)C(F)(F)C(F)(F)F)C(=O)O)[C@H]3[C@@H]1CC[C@@H]2O | 4% | 146 µg·h/mL | 1.23 mL/min/kg | 98 µg·h/mL | 33% | 274 µg·h/mL | 244 µg·h/mL | 37% | 0.42 µg·h/mL | 1.1% | 59% | 93% | 99% | – | – | – | 88 µg·h/mL | 0.48%
C[C@]12CC[C@@H]3c4ccc(O)cc4C[C@@H](CCCCCCCCC(CCCC(F)(F)C(F)(F)F)C(=O)O)[C@H]3[C@@H]1CC[C@@H]2O (stereo partly specified) | – | – | – | – | – | – | – | – | – | 0.8% | 37% | 67% | 87% | – | – | – | – | –
C[C@]12CC[C@@H]3c4ccc(O)cc4C[C@@H](CCCCCCCCC(CCC(F)(F)C(F)(F)C(F)(F)C(F)(F)F)C(=O)O)[C@H]3[C@@H]1CC[C@@H]2O (stereo partly specified) | – | – | – | – | – | – | – | – | – | 0.6% | 55% | 80% | 98% | – | – | – | – | –
